Screening data: PubChem, several laboratories
Hits are enriched below; roughly 2.6% of the tested compounds scored in any of these assays.
rCAG binder: binders of r(CAG) RNA repeats, primary screen, biochemical, fluorescence. 1.3% of 370,000 active. r(CAG) RNA repeat, TO-PRO-1 dye displacement fluorescence. inhibition, % at 3 µM. AID 651821, 2012;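 active means inhibition above the plate cutoff, the mean of all test compounds on that plate plus 3 SD, cut at about 35% in these data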;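 further: 0% = DMSO alone and 100% = 100 µM mitoxantrone as full dye displacement; higher means more dye released from RNA so lower well fluorescence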
NadD block: inhibitors of S. aureus NadD, primary screen, biochemical, colorimetric, uHTS. Nicotinate-nucleotide adenylyltransferase NadD (Staphylococcus aureus N315). purified NadD enzyme, colorimetric absorbance read-out. inhibition, % at 20 µM. 0.78% of 360,000 active; in the data active means inhibition above about 26%
Scp1 inh: Scp-1 phosphatase inhibitors, primary screen, biochemical, colorimetric, uHTS; AID 493091, 2011; Carboxy-terminal domain RNA polymerase II polypeptide A small phosphatase 1 (Homo …; 0.88% of 340,000 active; Recombinant Scp1, phosphopeptide, malachite green phosphate absorbance; inhibition, % at 20 µM;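 active means inhibition above about 50% at 20 µM, limit read from the data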;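 further: plate controls were DMSO wells with enzyme for no effect and wells lacking enzyme for full effect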
Target sequence (Q9GZU7 76-261 limits assumed): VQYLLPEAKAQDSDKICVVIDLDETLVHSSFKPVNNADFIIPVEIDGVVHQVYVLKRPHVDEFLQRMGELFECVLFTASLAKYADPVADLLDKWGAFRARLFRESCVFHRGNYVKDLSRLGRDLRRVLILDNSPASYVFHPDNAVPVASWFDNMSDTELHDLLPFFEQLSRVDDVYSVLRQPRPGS
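System: SCP-1 catalytic domain; Reagent: Phospho 17-mer peptide substrate; Doses: one concentration, 20 µM, with 1.0% DMSO; Incubation: 45 min room-temperature reaction, 5 min colour, 30 min stabiliser; Signal: Phosphate-binding colour reagent, absorbance read at 630 nm.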
STEP inh: STEP phosphatase inhibitors, primary screen, biochemical, fluorescence intensity, uHTS | Tyrosine-protein phosphatase non-receptor type 5 (Homo sapiens), P54829 | recombinant STEP, OMFP fluorogenic substrate | inhibition, % at 20 µM | 0.25% of 360,000 active | AID 588621, 2011;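 active means inhibition at 20 µM, scaled per plate between control wells, above about 37%, limit read from the data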;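 further: 0% = DMSO with enzyme and substrate and 100% = substrate only without enzyme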
Target sequence (P54829 whole entry, looked up): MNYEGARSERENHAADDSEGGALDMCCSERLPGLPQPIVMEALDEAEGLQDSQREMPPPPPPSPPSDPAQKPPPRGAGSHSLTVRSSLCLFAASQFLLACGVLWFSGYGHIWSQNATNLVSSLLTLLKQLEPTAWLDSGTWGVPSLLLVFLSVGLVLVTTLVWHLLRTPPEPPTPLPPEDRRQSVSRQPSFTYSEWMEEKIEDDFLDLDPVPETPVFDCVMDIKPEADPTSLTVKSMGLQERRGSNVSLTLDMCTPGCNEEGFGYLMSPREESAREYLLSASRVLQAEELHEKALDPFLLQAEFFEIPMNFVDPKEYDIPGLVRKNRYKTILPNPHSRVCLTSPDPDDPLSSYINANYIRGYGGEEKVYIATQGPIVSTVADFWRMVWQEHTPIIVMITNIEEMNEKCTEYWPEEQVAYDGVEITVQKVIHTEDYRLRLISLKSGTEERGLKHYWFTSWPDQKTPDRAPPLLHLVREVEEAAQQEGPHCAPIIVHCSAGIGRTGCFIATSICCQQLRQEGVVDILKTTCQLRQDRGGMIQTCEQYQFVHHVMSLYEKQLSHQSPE
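medium = Bis-Tris buffer pH 6.0, 2.5 mM DTT, 0.005% Tween 20 | test system = STEP (striatal-enriched tyrosine phosphatase) enzyme, cell-free | measure = normalized % inhibition | compound dosing = 20 µM, 1% DMSO | also added = 25 µM OMFP | schedule = reaction 20 min, ambient temperature | measured by = fluorescence read at 480 nm ex / 540 nm em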
LMPTP inh: LMPTP phosphatase inhibitors, primary screen, biochemical, fluorescence intensity, uHTS. AID 651560, 2012. recombinant LMPTP-A, OMFP fluorogenic substrate. Low molecular weight phosphotyrosine protein phosphatase (Homo sapiens), P24666. inhibition, % at 20 µM. 0.22% of 360,000 active;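 active means compounds that cut the enzyme signal by at least half of the control window in the single-dose screen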;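 further: plate controls were DMSO wells with enzyme plus substrate for no effect and substrate without enzyme for full effect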
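Test system: LMPTP-A phosphatase enzyme. Amount: LMPTP-A at 0.625 nM final in the reaction. Reagent: OMFP substrate, 400 µM final. Times: 50 min at room temperature. Signal: endpoint fluorescence intensity from OMFP dephosphorylation. Read-out basis: % inhibition. Benchmarks: no-enzyme and uninhibited controls.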
rCAG bind conf: small molecules binding CAG repeat RNA – biochemical, fluorescence, confirmation; AID 652065, 2013; 70% of 4,300 active; shares compounds with rCAG binder; inhibition, % at 3 µM; r(CAG) RNA repeat, TO-PRO-1 dye displacement fluorescence;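 active means inhibition above a per-plate cutoff, the mean inhibition of sample wells plus 3 SD, cut at about 35% in these data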;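 further: loss of TO-PRO-1 fluorescence as compound displaces dye from 1x1 AA loop RNA; 0% = DMSO only wells and 100% = 100 µM mitoxantrone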
DNA CAG counter: displacement of TO-PRO-1 from CAG DNA duplex, counter-screen for rCAG RNA repeat binder project, biochemical, fluorescence, TO-PRO-1 dye, d(CAG) DNA oligo; d(CAG) DNA oligo TO-PRO-1 dye displacement; shares compounds with rCAG binder; 94% of 4,300 active; inhibition, % at 3 µM;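 active means inhibition above its plate's cutoff, the mean test-well inhibition plus 3 SD, cut at about 4.8% in these data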;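 further: 0% = DNA dye mix with DMSO and 100% = 100 µM mitoxantrone; hits displace the dye from DNA and so lower well fluorescence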
dCAG dye DR: inhibitors of DNA CAG/GTC TO-PRO-1 complex, dose response, counter-screen for rCAG RNA repeat binder project, biochemical, fluorescence, TO-PRO-1 dye; shares compounds with rCAG binder; DNA CAG/GTC duplex TO-PRO-1 dye displacement fluorescence; IC50, µM; 20% of 250 active; AID 686960, 2013; in the data active means IC50 below about 10 µM
An asterisk follows results filed as active; i = inactive; . = not tested or not shown.

SMILES	rCAG binder	NadD block	Scp1 inh	STEP inh	LMPTP inh	rCAG bind conf	DNA CAG counter	others
Cc1ccccc1S(=O)(=O)Nc1nc2ccccc2nc1N1CCc2ccccc2C1	35.4*	6.4	-7.4	2.6	0.7	45.1*	14.8*
COc1ccccc1C(=O)NCCC(=O)N1CCCCC1	-4.3	1.9	-8.3	1.9	-4.4	.	.
CC(=O)C1(C(=O)NCc2ccccc2)CC(c2ccccn2)=NO1 (centres undefined)	5.5	.	.	.	.	.	.
O=C(CSc1nnc(COc2ccccc2)n1-c1ccc(Cl)cc1)Nc1ccccc1-c1ccccc1	6.7	.	.	.	.	.	.
O=C(O)c1ccc2nc(-c3ccco3)c(-c3ccco3)nc2c1	41.8*	3.2	47.0	33.5	6.3	46.8*	11.6*
COCCN1C(=O)/C(=C/c2ccc(OCc3ccc(C(=O)O)cc3)c(OC)c2)SC1=Nc1ccccc1	29.2	-2.1	30.4	0.4	2.4	.	.
COC(=O)[C@H](C)NC(=O)c1cc2c(cn1)[nH]c1ccccc12	3.1	-1.1	-1.8	8.5	3.3	.	.
CCOC(=O)c1c(N)sc(=S)c2c1CCC2	35.5*	7.9	3.5	0.2	6.8	53.7*	23.5*	dCAG dye DR=>29.9
CCCOc1ccc(C(=O)NNC(=S)NC(=O)c2ccccc2)cc1	27.6	1.2	-7.7	1.6	-1.3	.	.
CC(C)c1ccc(C2c3[nH]c4ccccc4c3C[C@H]3C(=O)N(c4ccccc4C(=O)N4CCC[C@H]4C(=O)O)C(=O)N23)cc1 (some centres undefined)	46.2*	25.7	-1.3	-1.4	-1.2	70.2*	27.4*	dCAG dye DR=i
O=C(CSc1ccc(-c2ccco2)nn1)c1ccc(F)cc1	37.1*	6.6	-5.5	7.7	6.5	8.8	3.7
Cc1ccc(S(=O)(=O)N(CC(=O)Nc2ccccc2C(=O)O)c2cccc(Cl)c2C)cc1	78.3*	6.1	-9.4	-2.8	-1.3	82.5*	51.8*
Cc1cccc(N/N=C/c2ccc(O)c(O)c2O)c1	43.1*	0.8	7.7	1.7	5.7	43.4*	15.6*
CCOc1cc(C(=O)Nc2ccc(S(=O)(=O)Nc3cc(C)on3)cc2)cc(OCC)c1OCC	41.5*	0.6	-6.6	-0.5	-0.8	34.5	8.4*
CCOC(=O)CC(=O)CSc1nc2c(sc(=S)n2-c2ccc(OCC)cc2)c(=O)[nH]1	61.2*	4.0	-10.3	0.6	-0.4	53.3*	18.8*
O=C(Nc1cc2c(oc1=O)CCCC2=O)c1cccc(Cl)c1	0.8	-6.7	-2.5	-7.1	-1.4	.	.
CC1CCc2c(sc(NC(=O)COC(=O)c3ccc(O)cc3)c2C#N)C1 (centres undefined)	39.3*	16.5	17.2	0.4	1.7	36.7*	18.8*
CN1CC2([N+](=O)[O-])CC=C(Oc3ccccc3)C([N+](=O)[O-])(C1)C2 (centres undefined)	-3.3	-3.8	-2.2	2.5	-0.8	.	.
O=C(Nc1ccc(F)cc1)Nc1nnc(COc2ccccc2F)s1	62.5*	-1.2	-8.4	-2.1	-0.9	38.3*	26.5*
COc1ccc(Br)cc1/C=C(\C(=O)O)c1ccc(S(=O)(=O)N2CCCCC2)s1	69.5*	2.8	7.3	0.4	0.3	74.2*	36.6*
CCCCCCN1CCS(=O)(=O)N(Cc2ccc(F)cc2)C(C(=O)OC)C1 (centres undefined)	2.6	.	.	.	.	.	.
O=C(O)c1ccc(N2C(=O)CC(SC(=NCc3ccc4c(c3)OCO4)Nc3ccccc3)C2=O)cc1 (centres undefined)	68.8*	2.5	-5.6	-1.4	2.5	62.5*	22.9*
COC(=O)C1CN(Cc2cn(Cc3ccc(C)cc3)nn2)CCS(=O)(=O)N1Cc1ccc(F)cc1 (centres undefined)	0.2	.	.	.	.	.	.
CCCOc1ccc(C(=O)NNC(=S)NC(=O)c2cccs2)cc1	41.1*	13.2	-2.4	2.7	0.7	35.4*	10.7*
Cc1ccc(-c2nnc(SCC(=O)Nc3ccc4c(c3)OCCO4)n2-c2ccc(C)cc2)cc1	9.0	.	.	.	.	.	.
SMILES	rCAG binder	NadD block	Scp1 inh	STEP inh	LMPTP inh	rCAG bind conf	DNA CAG counter	others
O=C(COc1ccc(/C=N/NC(=O)c2ccncc2)cc1)Nc1cccc([N+](=O)[O-])c1	3.5	1.9	8.1	0.5	0.9	.	.
COc1ccc(/C=C2\C(=O)NC(=S)N2C(=O)c2ccc(F)cc2)cc1	37.6*	17.1	23.9	0.8	18.0	69.4*	31.2*
N#Cc1c(-c2ccccc2)nc(SCc2cccc(Cl)c2)[nH]c1=O	82.0*	11.5	-5.9	-0.5	2.5	76.3*	42.8*
COC(=O)[C@H](C(C)C)N(CCc1cn(Cc2ccccc2)nn1)S(=O)(=O)c1ccccc1Br	0.3	.	.	.	.	.	.
Cc1ccccc1N(C)C(=O)C1CCCN1S(=O)(=O)c1cccc2cccnc12 (centres undefined)	1.7	.	.	.	.	.	.
O=C(O)c1cccc(NC(=O)c2cn(-c3ccccc3)nc2-c2ccncc2)c1	14.5	.	4.9	.	.	.	.
CCCCNC(=O)c1nc(C2CCN(S(=O)(=O)c3ccccc3)CC2)oc1-c1cccc(C(F)(F)F)c1	-1.2	-2.8	.	2.9	4.1	.	.
O=C(Nc1ccc2c(c1)Cc1ccccc1-2)NC1CCCCN(Cc2ccc(Cl)cc2)C1=O (centres undefined)	12.8	.	.	.	.	.	.
O=c1c2c3c(sc2nc2n1CCCCC2)CCCCC3	.	-2.9	.	1.9	-0.1	.	.
COc1cc(/C=C2\C(=O)N(c3ccc(NC(C)=O)cc3)N=C2c2ccccc2)ccc1O	82.8*	15.6	-0.7	5.2	2.3	70.1*	31.3*	dCAG dye DR=i
Cc1ccc(-c2nnc(SCC(=O)Nc3ccc(F)cc3F)n2Cc2ccco2)cc1	6.7	.	.	.	.	.	.
NS(=O)(=O)c1cc(C(=O)NC2CCSc3ccccc32)ccc1Cl (centres undefined)	79.5*	19.0	94.2*	99.6*	71.5*	80.6*	49.1*
Cc1ccc(C(=O)n2ccc3ccc(-c4ccc5ccn(Cc6ccccc6)c5c4)cc32)cc1	15.2	.	.	.	.	.	.
C=CCn1c(NC(=O)c2ccccc2Cl)c(C#N)c2nc3ccccc3nc21	68.5*	3.5	-7.2	4.2	11.8	66.7*	29.3*
Cc1cc(/C=C2\SC(=S)NC2=O)c(C)n1C	51.4*	35.0*	-6.6	-3.8	7.4	22.2	7.9*
